Assay results: ChEMBL document CHEMBL5724801, “EUbOPEN Chemogenomics Library - Multiplex” (2024)
Several values for one entry are separate records, joined by “and”; a condition that tells them apart may be missing. Equal entries are not always repeated.

System: Fibroblast
Experiment: Multiplex assay against human fibroblast
Type: toxicity, cell-based
Method in brief: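 Phenotypes for tubulin, mitochondrial mass and membrane permeability are expressed as per cents of healthy-nucleus cells. Cells were stained live at seeding with Hoechst33342, BioTracker Green Microtubule Cytoskeleton Dye, MitoTracker Red and Annexin V Alexa Fluor 680, then imaged after compound addition on a CQ1 microscope at 37°C and 5% CO2. Machine-learning gating in CellPathfinder separated Hoechst high-intensity objects from normal cells, divided normal cells by nuclear state (healthy, pyknosed, fragmented) and divided pyknosed cells into mitotic or apoptotic.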

[1] = 12 h, 1 µM, compound concentration 1 uM
[2] = 12 h, 10 µM, compound concentration 10 uM
[3] = 24 h, 1 µM, compound concentration 1 uM
[4] = 24 h, 10 µM, compound concentration 10 uM
[5] = 48 h, 1 µM, compound concentration 1 uM
[6] = 48 h, 10 µM, compound concentration 10 uM

Structure (SMILES): Cc1c(C(=O)NCCCN(C)C)sc2ncnc(Nc3ccc(F)cc3OC(C)CF)c12 (stereo not given)
- Population Fragmented Nuclei (%) [1]: 17.37% and 8.18%
- Population Healthy Nuclei (%) [1]: 51.64% and 79.93%
- Population Hoechst High Intensity Objects (%) [1]: 0%
- Population Membrane Permeable-Phenotype (%) [1]: 0.91% and 2.79%
- Population Mitochondria Different-Phenotype (%) [1]: 15.45% and 13.95%
- Population Mitotic Cells (%) [1]: 92.42% and 75%
- Population Normal (%) [1]: 100%
- Population Pyknosed Nuclei (%) [1]: 30.99% and 11.9%
- Population Tubulin-Different-Phenotype (%) [1]: 30.91% and 38.14%
- Total Cell Count [1]: 213 and 269
- Population Apoptotic (%) [2]: 19.3% and 27.27%
- Population Fragmented Nuclei (%) [2]: 12.69% and 4.88%
- Population Healthy Nuclei (%) [2]: 43.46% and 60.98%
- Population Hoechst High Intensity Objects (%) [2]: 0%
- Population Membrane Permeable-Phenotype (%) [2]: 10.62% and 8%
- Population Mitochondria Different-Phenotype (%) [2]: 35.4% and 21.45%
- Population Mitotic Cells (%) [2]: 80.7% and 72.73%
- Population Normal (%) [2]: 100%
- Population Pyknosed Nuclei (%) [2]: 43.85% and 34.15%
- Population Tubulin-Different-Phenotype (%) [2]: 46.9% and 77.82%
- Total Cell Count [2]: 260 and 451
- Population Fragmented Nuclei (%) [3]: 16.28% and 8.79%
- Population Healthy Nuclei (%) [3]: 68.99% and 76.87%
- Population Hoechst High Intensity Objects (%) [3]: 0%
- Population Membrane Permeable-Phenotype (%) [3]: 2.25% and 3.81%
- Population Mitochondria Different-Phenotype (%) [3]: 5.06% and 8.05%
- Population Mitotic Cells (%) [3]: 94.74% and 72.73%
- Population Normal (%) [3]: 100%
- Population Pyknosed Nuclei (%) [3]: 14.73% and 14.33%
- Population Tubulin-Different-Phenotype (%) [3]: 28.09% and 38.14%
- Total Cell Count [3]: 258 and 307
- Population Apoptotic (%) [4]: 33.11% and 50.51%
- Population Fragmented Nuclei (%) [4]: 9.29% and 4.55%
- Population Healthy Nuclei (%) [4]: 35.69% and 45.45%
- Population Hoechst High Intensity Objects (%) [4]: 0%
- Population Membrane Permeable-Phenotype (%) [4]: 13.54% and 11.11%
- Population Mitochondria Different-Phenotype (%) [4]: 40.62% and 36.11%
- Population Mitotic Cells (%) [4]: 66.89% and 49.49%
- Population Normal (%) [4]: 100%
- Population Pyknosed Nuclei (%) [4]: 55.02% and 50%
- Population Tubulin-Different-Phenotype (%) [4]: 75% and 87.78%
- Total Cell Count [4]: 269 and 396
- Population Apoptotic (%) [5]: 28.57% and 61.54%
- Population Fragmented Nuclei (%) [5]: 15.91% and 10.44%
- Population Healthy Nuclei (%) [5]: 79.55% and 85.44%
- Population Hoechst High Intensity Objects (%) [5]: 0%
- Population Membrane Permeable-Phenotype (%) [5]: 0% and 7.04%
- Population Mitochondria Different-Phenotype (%) [5]: 6.94% and 2.59%
- Population Mitotic Cells (%) [5]: 71.43% and 38.46%
- Population Normal (%) [5]: 100%
- Population Pyknosed Nuclei (%) [5]: 4.55% and 4.11%
- Population Tubulin-Different-Phenotype (%) [5]: 15.92% and 33.7%
- Total Cell Count [5]: 308 and 316
- Population Apoptotic (%) [6]: 51.69% and 82.89%
- Population Fragmented Nuclei (%) [6]: 13.56% and 8.54%
- Population Healthy Nuclei (%) [6]: 48.73% and 29.67%
- Population Hoechst High Intensity Objects (%) [6]: 0%
- Population Membrane Permeable-Phenotype (%) [6]: 14.78% and 17.81%
- Population Mitochondria Different-Phenotype (%) [6]: 50.43% and 54.79%
- Population Mitotic Cells (%) [6]: 48.31% and 17.11%
- Population Normal (%) [6]: 100%
- Population Pyknosed Nuclei (%) [6]: 37.71% and 61.79%
- Population Tubulin-Different-Phenotype (%) [6]: 76.52% and 83.56%
- Total Cell Count [6]: 236 and 246

Structure (SMILES): C[C@H](NC(=O)c1c(C(F)F)nn(C)c1Oc1cccc(C(F)(F)F)c1)c1ccc(C(=O)O)cc1 [PALUPIPRANT]
- Population Apoptotic (%) [1]: 26% and 24%
- Population Fragmented Nuclei (%) [1]: 29% and 23%
- Population Healthy Nuclei (%) [1]: 57% and 52%
- Population Hoechst High Intensity Objects (%) [1]: 5% and 6%
- Population Membrane Permeable-Phenotype (%) [1]: 0% and 11%
- Population Mitochondria Different-Phenotype (%) [1]: 4% and 6%
- Population Mitotic Cells (%) [1]: 73% and 75%
- Population Normal (%) [1]: 94% and 93%
- Population Pyknosed Nuclei (%) [1]: 12% and 23%
- Population Tubulin-Different-Phenotype (%) [1]: 23% and 55%
- Total Cell Count [1]: 187 and 148
- Population Apoptotic (%) [2]: 45% and 35%
- Population Healthy Nuclei (%) [2]: 70% and 35%
- Population Mitochondria Different-Phenotype (%) [2]: 6% and 13%
- Population Mitotic Cells (%) [2]: 55% and 64%
- Population Normal (%) [2]: 97% and 85%
- Population Pyknosed Nuclei (%) [2]: 16% and 22%
- Population Tubulin-Different-Phenotype (%) [2]: 45% and 60%
- Total Cell Count [2]: 126 and 149
- Population Apoptotic (%) [3]: 40% and 42%
- Population Fragmented Nuclei (%) [3]: 32% and 26%
- Population Healthy Nuclei (%) [3]: 58% and 53%
- Population Hoechst High Intensity Objects (%) [3]: 5% and 7%
- Population Membrane Permeable-Phenotype (%) [3]: 1% and 8%
- Population Mitochondria Different-Phenotype (%) [3]: 4% and 5%
- Population Mitotic Cells (%) [3]: 60% and 57%
- Population Normal (%) [3]: 94% and 92%
- Population Pyknosed Nuclei (%) [3]: 8% and 20%
- Total Cell Count [3]: 178 and 141
- Population Apoptotic (%) [4]: 60% and 38%
- Population Fragmented Nuclei (%) [4]: 18% and 40%
- Population Healthy Nuclei (%) [4]: 62% and 42%
- Population Hoechst High Intensity Objects (%) [4]: 5% and 10%
- Population Mitochondria Different-Phenotype (%) [4]: 7% and 3%
- Population Mitotic Cells (%) [4]: 39% and 61%
- Population Normal (%) [4]: 94% and 89%
- Population Pyknosed Nuclei (%) [4]: 18% and 17%
- Population Tubulin-Different-Phenotype (%) [4]: 35% and 51%
- Total Cell Count [4]: 131 and 138
- Population Apoptotic (%) [5]: 53%
- Population Fragmented Nuclei (%) [5]: 34% and 30%
- Population Healthy Nuclei (%) [5]: 57% and 50%
- Population Hoechst High Intensity Objects (%) [5]: 11% and 3%
- Population Membrane Permeable-Phenotype (%) [5]: 0% and 4%
- Population Mitochondria Different-Phenotype (%) [5]: 4%
- Population Mitotic Cells (%) [5]: 46%
- Population Normal (%) [5]: 88% and 96%
- Population Pyknosed Nuclei (%) [5]: 7% and 19%
- Population Tubulin-Different-Phenotype (%) [5]: 29% and 53%
- Total Cell Count [5]: 184 and 147
- Population Apoptotic (%) [6]: 73% and 60%
- Population Fragmented Nuclei (%) [6]: 20% and 45%
- Population Healthy Nuclei (%) [6]: 60% and 45%
- Population Hoechst High Intensity Objects (%) [6]: 4% and 13%
- Population Membrane Permeable-Phenotype (%) [6]: 1% and 10%
- Population Mitochondria Different-Phenotype (%) [6]: 8% and 6%
- Population Mitotic Cells (%) [6]: 26% and 40%
- Population Normal (%) [6]: 95% and 86%
- Population Pyknosed Nuclei (%) [6]: 18% and 9%
- Population Tubulin-Different-Phenotype (%) [6]: 46% and 50%
- Total Cell Count [6]: 130 and 122
